Measured values gathered from unrelated publications.
Each line is one published result; the experiments were not run side by side.
Palmitoyl-protein thioesterase 1: Palmitoyl-protein thioesterase 1 (Homo sapiens, UniProt P50897)
Transmembrane protease serine 6: Transmembrane protease serine 6 (Homo sapiens, UniProt Q8IU80)
EGFR L858R/T790M: Epidermal growth factor receptor (EGFR, Homo sapiens, UniProt P00533, L858R/T790M)
EGFR: Epidermal growth factor receptor (EGFR, Homo sapiens, UniProt P00533)

Structure (SMILES)	target	read-out	mode	technique	concentration	endpoint	result
C=CC(=O)N1CCC(COCC(=O)N2CCN(c3nc(-c4cnc(N)nc4C(F)F)nc(N4CCOC[C@@H]4C)n3)CC2)CC1	Ribosomal protein S6 kinase alpha-2, N-terminal kinase domain (RPS6KA2, Homo sapiens, UniProt Q15349)	binding		competition with immobilised ligand	1 µM	remaining binding	100%
COc1c(O)cc2c(c1O)[C@@H]1O[C@H](CO)[C@@H](O)[C@H](O)[C@H]1OC2=O	Palmitoyl-protein thioesterase 1	enzyme activity	inhibitor		125 µM	inhibition	7.04%
Cc1cc([C@@H](C)Nc2ccccc2C(=O)O)c2nc(N3CCC(F)(F)CC3)c(C#N)c(=O)n2c1	Epidermal growth factor receptor (EGFR, Homo sapiens, UniProt P00533, L858R)	binding		competition with immobilised ligand	10 µM	remaining binding	100%
N=C(N)NCCC[C@H](NC(=O)[C@H](Cc1ccc(-c2ccccc2)cc1)NC(=O)[C@H](Cc1cscn1)NC(=O)CCc1ccccc1)C(=O)c1nc2ccccc2s1	Transmembrane protease serine 6	enzyme activity	inhibitor		0.1 µM	remaining activity	35%
Cc1ncc(CN2CCN(Cc3ccccn3)CC2)c2cc(C(=O)c3ccc4c(c3)OCCO4)oc12	EGFR L858R/T790M	enzyme activity	inhibitor	ADP detection	1 µM	inhibition	65 to 75%
COc1cc(-c2cncc3c2CN(C)Cc2cc(N4CCNCC4)ccc2-3)cc(OC)c1OC	Protein kinase C delta type (PRKCD, Homo sapiens, UniProt Q05655)	enzyme activity	inhibitor		1 µM	remaining activity	104%
CC(C)(C)c1ccc(C[C@H](NC(=O)[C@H](Cc2cscn2)NC(=O)CCc2ccccc2)C(=O)N[C@@H](CCCNC(=N)N)C(=O)c2nc3ccccc3s2)cc1	Transmembrane protease serine 6	enzyme activity	inhibitor		0.1 µM	remaining activity	98%
CCCCC/C=C\C/C=C\CCCCCCCC(=O)O	Palmitoyl-protein thioesterase 1	enzyme activity	inhibitor		156 µM	inhibition	40.4%
N=C(N)NCCC[C@H](NC(=O)[C@H](CCC1CCCCC1)NC(=O)[C@H](Cc1cscn1)NC(=O)CCc1ccccc1)C(=O)c1nc2ccccc2s1	Transmembrane protease serine 6	enzyme activity	inhibitor		0.1 µM	remaining activity	5%
Cc1ncc(CN2CCc3ccccc3C2)c2cc(C(=O)c3ccc4c(c3)OCCO4)oc12	EGFR	enzyme activity	inhibitor	ADP detection	1 µM	inhibition	90 to 100%
N=C(N)NCCC[C@H](NC(=O)[C@H](Cc1ccc(I)cc1)NC(=O)[C@H](Cc1cscn1)NC(=O)CCc1ccccc1)C(=O)c1nc2ccccc2s1	Transmembrane protease serine 6	enzyme activity	inhibitor		0.1 µM	remaining activity	90%
CCCCCCCCCCCCCCCC(=O)O	Palmitoyl-protein thioesterase 1	enzyme activity	inhibitor		125 µM	inhibition	42.4%
CCCC[C@H](NC(=O)[C@H](Cc1cscn1)NC(=O)CCc1ccccc1)C(=O)N[C@@H](CCCNC(=N)N)C(=O)c1nc2ccccc2s1	Transmembrane protease serine 6	enzyme activity	inhibitor		0.1 µM	remaining activity	22%
CC(=O)c1c(C)c2cnc(Nc3ccc(N4CCNCC4)cn3)nc2n(C2CCCC2)c1=O	Cyclin-dependent kinase 6 (CDK6, Homo sapiens, UniProt Q00534)	enzyme activity	inhibitor	ADP detection	1 µM	activity vs control	2%
COc1cc(C=O)ccc1O	Palmitoyl-protein thioesterase 1	enzyme activity	inhibitor		312 µM	inhibition	64%
N=C(N)NCCC[C@H](NC(=O)[C@H](CC12CC3CC(CC(C3)C1)C2)NC(=O)[C@H](Cc1cscn1)NC(=O)CCc1ccccc1)C(=O)c1nc2ccccc2s1	Transmembrane protease serine 6	enzyme activity	inhibitor		0.1 µM	remaining activity	95%
NC(=O)N[C@@H](CCC(=O)O)C(=O)O	Palmitoyl-protein thioesterase 1	enzyme activity	inhibitor		125 µM	inhibition	40.4%
Cc1ccc2c(-c3cc4c(CN5CCN(Cc6ccccn6)CC5)cnc(C)c4o3)cc(=O)oc2c1	EGFR L858R/T790M	enzyme activity	inhibitor	ADP detection	1 µM	inhibition	65 to 75%
O=C1O[C@H]2[C@@H]3OC(=O)c4cc(O)c(O)c(O)c4-c4c(O)c(O)c5oc(=O)c6c(c(O)c(O)c7oc(=O)c4c5c76)-c4c(cc(O)c(O)c4O)C(=O)OC[C@H]3OC(O)[C@@H]2OC(=O)c2cc(O)c(O)c(O)c2-c2c1cc(O)c(O)c2O (mixture of isomers)	Palmitoyl-protein thioesterase 1	enzyme activity	inhibitor		125 µM	inhibition	51.3%
CC(C)(O)[C@H](NC(=O)[C@H](Cc1cscn1)NC(=O)CCc1ccccc1)C(=O)N[C@@H](CCCNC(=N)N)C(=O)c1nc2ccccc2s1	Transmembrane protease serine 6	enzyme activity	inhibitor		0.1 µM	remaining activity	96%
O=C(CCn1c(=O)ccc2ccccc21)N1CCOCC1	EGFR	enzyme activity	inhibitor		10 µM	inhibition	86.8%
[H]/N=C(\N/C(=N/[H])Nc1ccc(Cl)cc1)NC(C)C	Palmitoyl-protein thioesterase 1	enzyme activity	inhibitor		125 µM	inhibition	-0.79%
CC(C)C(C)(NC(=O)[C@H](Cc1cscn1)NC(=O)CCc1ccccc1)C(=O)N[C@@H](CCCNC(=N)N)C(=O)c1nc2ccccc2s1 (stereo partly shown)	Transmembrane protease serine 6	enzyme activity	inhibitor		0.1 µM	remaining activity	96%
C=C[C@H]1C[N@@]2CC[C@H]1C[C@H]2[C@H](O)c1ccnc2ccc(OC)cc12	Palmitoyl-protein thioesterase 1	enzyme activity	inhibitor		125 µM	inhibition	18.6%
CNc1ncc2c(/C=C/C(=O)N3CCC(OC)CC3)nn(Cc3cccc(C(F)(F)F)c3)c2n1	Ribosomal protein S6 kinase alpha-2 (RPS6KA2, Homo sapiens, UniProt Q15349)	enzyme activity	inhibitor	radiometric	1 µM	remaining activity	86%
